Measured values from ChEMBL document CHEMBL1157908, “Macrocyclic pyridyl polyoxazoles: selective RNA and DNA G-quadruplex ligands as antitumor agents” (J Med Chem, 2010).

Experiments:
Nucleic Acid [1] = assay: Thermal stabilization of Salmon testes duplex DNA assessed as change in transition temperature at 15 uM after 4 hrs by temperature-dependent spectrophotometry in presence of 150 mM K+ ions; format: nucleic-acid assay; conditions: Salmonidae
In short: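 Salmon testes duplex DNA at 30 μM base pair with ligand at 15 μM. Buffer 10 mM potassium phosphate pH 7.5 with 132 mM KCl (150 mM K+). DNA preheated at 90 °C for 5 min and cooled slowly over 4 hr. Temperature-dependent absorbance recorded in 1 cm quartz cells.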

Nucleic Acid [2] = assay: Thermal stabilization of […] poly(rA).poly(rU) duplex RNA assessed as change in transition temperature at 15 uM after 4 hrs by temperature-dependent spectrophotometry in presence of 150 mM K+ ions; format: nucleic-acid assay
Nucleic Acid [3] = assay: Thermal stabilization of human G-quadruplex d[T2G3(T2AG3)3A] DNA assessed as change in transition temperature at 20 uM after 4 hrs by temperature-dependent spectrophotometry in presence of 150 mM K+ ions; format: nucleic-acid assay
In short: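 UV melting in 1 cm quartz cells. Sample held 5 μM strand of hTel DNA 24mer or AurA RNA 22mer, with ligand at 20 μM. Buffer 10 mM potassium phosphate pH 7.5 plus 132 mM KCl (150 mM K+ total). Nucleic acids preheated at 90 °C for 5 min and slowly cooled over 4 hr before use. AurA transition followed at 295 nm.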

[4] = Cytotoxicity against human RPMI8402 cells by MTA assay; format: functional, cell-based; conditions: RPMI 8402
In short: (§1)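 MTT microtiter assay. Cells were kept at 37 °C in 5% CO2 in RPMI with 10% heat-inactivated FBS, 2 mM L-glutamine and penicillin/streptomycin. Continuous exposure to a range of drug concentrations for four days, then MTT read-out. Drug-free control included. IC50 from at least two assays, each in six replicate wells.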

[5] = Cytotoxicity against human KBV1 cells expressing MDR1 by MTA assay; format: functional, cell-based; conditions: KB-V1; in short: as §1
[6] = Cytotoxicity against wild type human KB3-1 cells by MTA assay; format: functional, cell-based; conditions: KB 3-1; in short: as §1
[7] = Cytotoxicity against human KBH5.0 cells expressing efflux transporter BCRP by MTA assay; format: functional, cell-based; conditions: KBH5.0 cell; in short: as §1

Row | deltaT (Nucleic Acid [1]) | deltaT (Nucleic Acid [2]) | deltaT (Nucleic Acid [3]) | Compound | IC50 [4] | IC50 [5] | IC50 [6] | IC50 [7]
1 | 0 °C | 0 °C | 0 °C | O=C1NCc2cccc(c2)CNC(=O)c2coc(n2)-c2csc(n2)-c2cccc(n2)-c2nc(cs2)-c2nc1co2 | > 10 µM | > 10 µM | > 10 µM | > 10 µM
2 | 0 °C | 0.5 °C | 21 °C | NCCc1cc2cc(c1)CNC(=O)c1coc(n1)-c1coc(n1)-c1cccc(n1)-c1nc(co1)-c1nc(co1)C(=O)NC2 | 0.09 µM | > 10 µM | 0.03 µM | 0.14 µM
3 |  |  |  | O=C(NCCc1cc2cc(c1)CNC(=O)c1coc(n1)-c1coc(n1)-c1cc(OCCCN3C(=O)c4ccccc4C3=O)cc(n1)-c1nc(co1)-c1nc(co1)C(=O)NC2)OCc1ccccc1 | > 10 µM | > 10 µM | > 10 µM | > 10 µM
4 |  |  |  | O=C(NCCc1cc2cc(c1)CNC(=O)c1coc(n1)-c1coc(n1)-c1cccc(n1)-c1nc(co1)-c1nc(co1)C(=O)NC2)OCc1ccccc1 | 0.12 µM | > 10 µM | 0.12 µM | > 10 µM
5 |  |  |  | O=C1NCc2cccc(c2)CNC(=O)c2coc(n2)-c2coc(n2)-c2cc(Br)cc(n2)-c2nc(co2)-c2nc1co2 | 0.3 µM | 2 µM | 0.15 µM | 1 µM
6 |  |  |  | NCCCOc1cc2nc(c1)-c1nc(co1)-c1nc(co1)C(=O)NCc1cccc(c1)CNC(=O)c1coc(n1)-c1coc-2n1 | 5 µM | > 10 µM | 3 µM | > 10 µM
7 |  |  |  | O=C1NCc2cccc(c2)CNC(=O)c2coc(n2)-c2coc(n2)-c2cc(OCCCN3C(=O)c4ccccc4C3=O)cc(n2)-c2nc(co2)-c2nc1co2 | 4.5 µM | > 10 µM | 0.4 µM | > 10 µM
8 |  |  |  | O=C1NCc2cc(CCNC(=O)C(F)(F)F)cc(c2)CNC(=O)c2coc(n2)-c2coc(n2)-c2cccc(n2)-c2nc(co2)-c2nc1co2 | 0.17 µM | > 10 µM | 0.07 µM | > 10 µM
9 |  |  |  | O=C(NCCc1cc2cc(c1)CNC(=O)c1coc(n1)-c1coc(n1)-c1cc(Br)cc(n1)-c1nc(co1)-c1nc(co1)C(=O)NC2)OCc1ccccc1 | 1 µM | > 10 µM | 0.6 µM | > 10 µM
